Laboratory results from PMC4480188 (Experimental parasitology, 2015).
“And” between values parts separate entries of the source, which are not always exact repeats. Identical values can stand only once. “Also recorded” adds a separate entry of the source. Like-named read-outs stand apart in the source and are kept apart here. Marks after values point to notes of the source that are not given here.

Legend:
P. falciparum 3D7 = test: Antimalarial activity by SYBR Green assay; format: cell-based, Plasmodium falciparum; details: for IC50: mean of three independent experiments ± SEM; for Antimalarial activity: summary of IC50 results
[1] = system: human normal skin fibroblast FF 2441 cells; details: read-out: IC50, FF 2441 cells; MTS assay, ± SEM; ref Robertson et al. (2014); cited from earlier work
[2] = system: human metastatic melanoma UACC 903 cells; details: read-out: IC50, UACC 903 cells; MTS assay, ± SEM; ref Robertson et al. (2014); cited from earlier work
[3] = system: P. falciparum 3D7 parasites (asexual stage, ring stage); format: cell-based, Plasmodium falciparum; details: for Antimalarial activity, ranking among the three compounds tested: 2.5-20 μM, 24-72 h, microscopy
Procedure, shortened: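 Sorbitol-synchronized P. falciparum 3D7 in human erythrocytes (37 °C, 5% O2/5% CO2/90% N2) was treated at ring stage (8–10 h post-invasion, 4–6% parasitemia) with 2.5, 5, 10 or 20 μM test compound, or left untreated. Aliquots were taken at 24, 48 and 72 h for Giemsa-stained thin smears. Percent parasitemia and stage (rings, trophozoites, schizonts) were scored by light microscopy.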

[4] = system: P. falciparum gametocytes; format: cell-based, Plasmodium falciparum; details: 48 h
Procedure, shortened: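 Gametocytes came from P. falciparum cultured continuously for 6–8 weeks at >10% parasitemia, with weekly sorbitol synchronization, in human erythrocytes at 37 °C under 5% O2/5% CO2/90% N2. Gametocyte cultures were exposed to test compound at 10 or 20 μM for 48 h alongside untreated controls. Giemsa-stained smears of culture pellets were then examined by light microscopy for gametocyte morphology.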

[5] = 2.5 μM, 48 h, treated at ring stage
[6] = 2.5 μM, 72 h, treated at ring stage
[7] = 5 μM, 24 h, treated at ring stage
[8] = 5 μM, 48 h, treated at ring stage
[9] = 5 μM, 72 h, NVP = no viable parasites
[10] = 10 μM, 24 h, treated at ring stage
[11] = 10 μM, 48 h, ring-stage (R) parasites
[12] = 10 μM, 72 h, NVP = no viable parasites
[13] = 20 μM, 24 h, NVP = no viable parasites
[14] = 20 μM, 72 h, NVP = no viable parasites
[15] = 20 μM, 48 h, ring-stage (R) parasites, NVP = no viable parasites
[16] = up to 20 μM, 48 h, ring stage treated

IC50 (P. falciparum 3D7; read-out: IC50, 3D7, 72 h) | SMILES | Inhibition of parasite growth (P. falciparum 3D7; 20 μM, 72 h) | Antimalarial activity (P. falciparum 3D7) | IC50 [1] [µM] | IC50 [2] [µM] | Percent parasitemia and parasite growth stage [3, 5] | Percent parasitemia and parasite growth stage [3, 6] | Percent parasitemia and parasite growth stage [3, 7] | Percent parasitemia and parasite growth stage [3, 8] | Percent parasitemia and parasite growth stage [3, 9] | Percent parasitemia and parasite growth stage [3, 10] | Percent parasitemia and parasite growth stage [3, 11] | Percent parasitemia and parasite growth stage [3, 12] | Percent parasitemia and parasite growth stage [3, 13] | Percent parasitemia and parasite growth stage [3, 14] | Antimalarial activity, ranking among the three compounds tested [3] | Percent parasitemia and parasite growth stage [3, 15] | Inhibition of parasite growth (P. falciparum 3D7; [16]) | also measured
13.3 ± 0.44 µM | CCC(=O)NCC1(C)CCCC2(C)c3ccc(C(C)C)cc3CCC12 (stereo not drawn) [2c, N-dehydroabietylpropionamide] | complete inhibition | good to excellent antimalarial activity | > 100 | 89.4 ± 3.3 |  |  |  |  |  |  |  |  |  |  |  |  |  | 
0.36 ± 0.13 µM | CC(C)c1ccc2c(c1)CCC1C(C)(CNC(=O)c3ccccc3)CCCC21C (stereo not drawn) [2d, N-dehydroabietylbenzamide] |  | good to excellent antimalarial activity; also recorded: most potent antimalarial activity | > 100 | > 100 |  |  |  |  |  |  |  |  |  |  |  |  |  | 
~90.6 µM and 90.6 µM | CC(C)c1ccc2c(c1)CC[C@H]1[C@](C)(CNC(c3ccccc3)(c3ccccc3)c3ccccc3)CCC[C@]21C [2f] | not inhibitory |  | > 100 | > 100 |  |  |  |  |  |  |  |  |  |  |  |  |  | 
8.2 ± 0.48 µM | CC(C)C1=CC2=CC[C@H]3[C@](C)(CN)CCC[C@]3(C)[C@H]2CC1 [4d, abietylamine] |  |  | 8.3 ± 0.41 | 2.1 ± 0.25 | 20.4 ± 1.3 (R) % | 10.0 ± 0.5 (T) % | 6.0 ± 0.4 (T) % | 16.1 ± 1.5 (R) % | 9.0 ± 0.4 (T) ^b % | 4.3 ± 0.4 (T) % | 10.1 ± 0.6% | 8.3 ± 0.1 (T) ^b % | 3.7 ± 0.3 (T) % | NVP ^b | moderately active |  |  | Inhibition of parasite growth ([3]; 2.5 μM, by 72 h): about 50%; Parasites developed into trophozoites ([3]; 20 μM, 24 h period): ~ 60%; Percent parasitemia and parasite growth stage ([3]; 20 μM, 48 h, ring-stage (R) parasites, NVP = no viable parasites, listed as Abietylamine): 2.4 ± 0.5%; Percent parasitemia and parasite growth stage ([3]; 20 μM, 48 h, ring-stage (R) parasites, NVP = no viable parasites, listed as abietylamine): ~ 2.4%; Parasites at the trophozoite and schizont stages ([3]; 20 μM, 48 h, share of those that developed into trophozoites): ~ 45%; Effect on parasites ([3]; 20 μM, by 72 h): completely killed the parasites
 | CC(C)C1=CC2=CC[C@@H]3[C@](C)(CCC[C@@]3(C)C(=O)O)[C@H]2CC1 [compound 3, abietic acid] |  |  | > 100 | > 100 | 21.6 ± 1.0 (R) % | 20.6 ± 1.2 (T) % | 6.0 ± 0.3 (T) % | 22.0 ± 1.3 (R) % | 20.6 ± 0.4 (T) % | 5.7 ± 0.3 (T) % | 22.3 ± 0.6 (R) % | 20.0 ± 0.2 (T) % | 5.9 ± 0.4 (T) % | 15.1 ± 0.3 (T) % | negligibly active | 20.6 ± 0.9 (R) % | negligible activity | Effect on parasite growth ([3]; 20 μM, second life cycle): noticeably inhibit parasite growth; Effect on parasite growth ([3]; 2.5, 5, and 10 μM, 72 h culturing period): no effect on parasite growth; Gametocidal effect ([4]; 10 and 20 μM): no activity; also recorded: no effect on gametocytes; IC50 (P. falciparum 3D7; Plasmodium falciparum, 3D7, 72 h, read-out: IC50, 3D7, 72 h): ~82 µM

SMILES | IC50 (P. falciparum 3D7; read-out: IC50, 3D7, 72 h) | Inhibition of parasite growth (P. falciparum 3D7; 20 μM, 72 h) | Antimalarial activity (P. falciparum 3D7) | IC50 [1] [µM] | IC50 [2] [µM] | Percent parasitemia and parasite growth stage [3, 5] | Percent parasitemia and parasite growth stage [3, 6] | Percent parasitemia and parasite growth stage [3, 7] | Percent parasitemia and parasite growth stage [3, 8] | Percent parasitemia and parasite growth stage [3, 9] | Percent parasitemia and parasite growth stage [3, 10] | Percent parasitemia and parasite growth stage [3, 11] | Percent parasitemia and parasite growth stage [3, 12] | Percent parasitemia and parasite growth stage [3, 13] | Percent parasitemia and parasite growth stage [3, 14] | Antimalarial activity, ranking among the three compounds tested [3] | Percent parasitemia and parasite growth stage [3, 15] | Inhibition of parasite growth (P. falciparum 3D7; [16]) | also measured
CC(C)c1ccc2c(c1)CC[C@H]1[C@](C)(CN)CCC[C@]21C [compound 1, dehydroabietylamine] | 1.8 ± 0.22 µM |  |  | 8.9 ± 0.68 | 1.4 ± 0.24 | 10.3 ± 1.3 (R) % | 9.1 ± 0.5 (T) ^b % | 5.5 ± 0.3 (T) % | 6.1 ± 1.5 (T, S, R) % | NVP | 3.3 ± 0.3 (T) % |  | NVP | NVP^c | NVP | most active | NVP | efficiently inhibited parasite growth in a dose dependent manner | Parasites developed into trophozoites ([3]; 10 μM, 24 h treatment): ~ 60%; Remaining trophozoites still at the trophozoite and schizont stages, unhealthy ([3]; 10 μM, 48 h): ~ 73%; Percent parasitemia and parasite growth stage ([3]; 10 μM, 48 h, ring-stage (R) parasites, listed as Dehydroabietylamine): 2.5 ± 0.2%; Percent parasitemia and parasite growth stage ([3]; 10 μM, 48 h, ring-stage (R) parasites, listed as dehydroabietylamine): ~ 2.5%; Trophozoites matured into healthy schizonts ([3]; 10 μM, by 48 h): ~ 27%; Effect on parasite development ([3]; 20 μM, 24 h): completely inhibited parasite development into trophozoites; Gametocidal effect ([4]; 10 μM): gametocytes shrunk and condensed into non-viable, rounded condensed bodies; Gametocidal effect ([4]; 20 μM): completely lysed gametocytes
